pIC50: −log10 of the molar value. Calls of active or inactive are those of the source. The calls are words filed in the database; no cut-off is given here.
Columns and labels:
[1] = target: T1, Carnitine O-palmitoyltransferase 1, muscle isoform (Rattus norvegicus, UniProt Q63704); assay: Inhibition of Wistar rat heart mitochondrial CPT-1 assessed as reduction in conversion of palmitoyl CoA and L-carnitine into palmitoylcarnitine preincubated for 3 mins followed by L-carnitine and palmitoyl CoA addition measured for 3.5 mins by spectrophotometric analysis
T1 sequence (Q63704 whole entry): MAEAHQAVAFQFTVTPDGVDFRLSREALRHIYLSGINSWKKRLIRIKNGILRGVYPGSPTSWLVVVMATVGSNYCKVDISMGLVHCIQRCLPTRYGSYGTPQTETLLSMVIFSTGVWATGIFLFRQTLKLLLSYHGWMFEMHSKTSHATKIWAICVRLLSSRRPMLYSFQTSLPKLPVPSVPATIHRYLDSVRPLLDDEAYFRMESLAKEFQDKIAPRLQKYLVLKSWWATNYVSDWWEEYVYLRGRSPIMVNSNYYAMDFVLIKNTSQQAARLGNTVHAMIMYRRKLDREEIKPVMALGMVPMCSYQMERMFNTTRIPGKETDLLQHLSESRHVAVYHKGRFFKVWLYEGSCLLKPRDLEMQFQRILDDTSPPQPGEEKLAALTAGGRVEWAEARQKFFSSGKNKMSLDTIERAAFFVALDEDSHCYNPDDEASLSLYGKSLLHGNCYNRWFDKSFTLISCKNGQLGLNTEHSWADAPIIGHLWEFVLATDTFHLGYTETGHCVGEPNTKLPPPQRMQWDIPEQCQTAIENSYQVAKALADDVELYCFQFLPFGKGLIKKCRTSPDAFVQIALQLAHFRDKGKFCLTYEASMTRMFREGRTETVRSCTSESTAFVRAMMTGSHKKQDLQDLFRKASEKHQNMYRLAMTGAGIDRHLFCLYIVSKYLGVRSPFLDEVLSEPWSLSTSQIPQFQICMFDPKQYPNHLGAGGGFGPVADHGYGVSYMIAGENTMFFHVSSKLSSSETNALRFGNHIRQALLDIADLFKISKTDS

[2] = Half life in human liver microsomes at 3 uM up to 45 mins in presence of NADPH by LC-MS/MS analysis; format: ADME, microsome
[3] = Half life in Sprague-Dawley rat liver microsomes at 3 uM up to 45 mins in presence of NADPH by LC-MS/MS analysis; format: ADME, microsome
[4] = AUC (0 to 24 hrs) in BALB/c mouse myocardium at 10 mg/kg, po administered via gavage every 24 hrs for 7 days measured post last dose by LC-MS/MS analysis; format: ADME, organism-based; design: time < 24 hr, dose 10 mg/kg, route oral
Outline: (§1)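 Male BALB/c mice, daily oral gavage at 10 mg/kg. Plasma and myocardium sampled 1, 4, 8 and 24 h after dosing, n = 3 per timepoint. […] Myocardium:plasma ratios taken from drug concentration or from AUC. Student's t-test used.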

[5] = Drug uptake in BALB/c mouse myocardium at 10 mg/kg, po administered via gavage every 24 hrs for 7 days measured 4 hrs post last dose by LC-MS/MS analysis; format: ADME, organism-based; conditions: read-out: Drug uptake; outline: as §1
[6] = Drug uptake in BALB/c mouse myocardium at 10 mg/kg, po administered via gavage every 24 hrs for 7 days measured 1 hr post last dose by LC-MS/MS analysis; format: ADME, organism-based; conditions: read-out: Drug uptake; outline: as §1
[7] = Ratio of drug level in myocardium to plasma in BALB/c mouse at 10 mg/kg, po administered via gavage every 24 hrs for 7 days measured 8 hrs post last dose by LC-MS/MS analysis; format: ADME, organism-based; conditions: myocardium and plasma; outline: as §1
Heart [8] = assay: Cardioprotective activity in Langendorff perfused C57BL/6 mouse heart assessed as increase in cardiac relaxation at 10 uM perfused for 30 mins in presence of high fat relative to control; format: functional
Outline: (§2)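 Isolated C57BL/6 hearts (25-30 g) retrogradely perfused at constant 80 mmHg, 37 °C, 95% O2/5% CO2, with modified Krebs containing 1.2 mM sodium palmitate conjugated to 3% BSA. After 10 min stabilisation, 30 min perfusion with control buffer or compound at 2 or 10 µM. LVdP/dt max and min derived from LV pressure over 40 min; mean ± SEM, n = 12-19, 1-way ANOVA with Bonferroni.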

[9] = Ratio of drug level in myocardium to plasma in Sprague-Dawley rat at 10 mg/kg, po administered via gavage every 24 hrs measured at 1 hr post dose by LC-MS/MS analysis; format: ADME, organism-based; conditions: myocardium and plasma
Outline: (§3)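 Male Sprague-Dawley rats, daily oral dosing at 10 mg/kg. Plasma sampled at 1, 2, 4, 8 and 24 h after dosing, n = 3 per timepoint. Myocardium measured at 1 and 8 h. Myocardium:plasma ratio taken from drug concentration.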

[10] = AUC (0 to 24 hrs) in BALB/c mouse plasma at 10 mg/kg, po administered via gavage every 24 hrs for 7 days measured post last dose by LC-MS/MS analysis; format: ADME, organism-based; design: dose 10 mg/kg, time < 24 hr, route oral; outline: as §1
[11] = Drug uptake in Sprague-Dawley rat myocardium at 10 mg/kg, po administered via gavage every 24 hrs measured at 1 hr post last dose by LC-MS/MS analysis; format: ADME, organism-based; conditions: read-out: Drug uptake; outline: as §3
[12] = Ratio of drug level in myocardium to plasma in BALB/c mouse at 10 mg/kg, po administered via gavage every 24 hrs for 7 days measured 1 hr post last dose by LC-MS/MS analysis; format: ADME, organism-based; conditions: myocardium and plasma; outline: as §1
[13] = Ratio of drug level in myocardium to plasma in Sprague-Dawley rat at 10 mg/kg, po administered via gavage every 24 hrs measured at 8 hrs post dose by LC-MS/MS analysis; format: ADME, organism-based; conditions: myocardium and plasma; outline: as §3
[14] = Plasma concentration in Sprague-Dawley rat at 10 mg/kg, po administered via gavage every 24 hrs measured at 4 hrs post last dose by LC-MS/MS analysis; format: ADME, organism-based; outline: as §3
Heart [15] = assay: Cardioprotective activity against Langendorff perfused C57BL/6 mouse heart assessed as lusitropic effect at 10 uM measured for 40 mins reperfusion period in presence of high fat; format: functional, tissue-based; outline: as §2
Heart [16] = assay: Cardioprotective activity in Langendorff perfused C57BL/6 mouse heart perfused for 30 mins in presence of high fat; format: functional, tissue-based
[17] = Plasma concentration in Sprague-Dawley rat at 10 mg/kg, po administered via gavage every 24 hrs measured at 8 hrs post last dose by LC-MS/MS analysis; format: ADME, organism-based; outline: as §3
[18] = Ratio of AUC (0 to 24 hrs) in myocardium to plasma in BALB/c mouse at 10 mg/kg, po administered via gavage every 24 hrs for 7 days measured post last dose by LC-MS/MS analysis; format: ADME, organism-based; conditions: myocardium and plasma, read-out: Ratio AUC; outline: as §1
[19] = Plasma concentration in BALB/c mouse at 10 mg/kg, po administered via gavage every 24 hrs for 7 days measured 8 hrs post last dose by LC-MS/MS analysis; format: ADME, organism-based; outline: as §1
CYP2D6 = CYP2D6 (Homo sapiens, UniProt P10635); assay: Drug metabolism assessed as human CYP2D6-mediated compound degradation by measuring half life at 5 uM up to 45 mins in presence of NADPH by LC-MS/MS analysis; format: ADME
Sequence of CYP2D6 (P10635 whole entry): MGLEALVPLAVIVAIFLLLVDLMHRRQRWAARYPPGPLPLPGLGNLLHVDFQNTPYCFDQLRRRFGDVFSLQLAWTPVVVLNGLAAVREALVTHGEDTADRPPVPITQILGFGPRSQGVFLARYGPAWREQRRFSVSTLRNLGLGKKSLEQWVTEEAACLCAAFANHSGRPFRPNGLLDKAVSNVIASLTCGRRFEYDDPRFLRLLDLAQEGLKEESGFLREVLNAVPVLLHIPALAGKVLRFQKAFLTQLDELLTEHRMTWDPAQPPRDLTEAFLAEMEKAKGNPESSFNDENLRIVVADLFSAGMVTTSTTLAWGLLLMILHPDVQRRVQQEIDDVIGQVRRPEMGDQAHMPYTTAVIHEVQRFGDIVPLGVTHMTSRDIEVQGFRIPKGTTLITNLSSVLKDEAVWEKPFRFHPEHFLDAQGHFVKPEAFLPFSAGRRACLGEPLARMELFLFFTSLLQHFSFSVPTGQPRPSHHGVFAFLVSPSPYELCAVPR

[20] = Plasma concentration in Sprague-Dawley rat at 10 mg/kg, po administered via gavage every 24 hrs measured at 1 hr post dose by LC-MS/MS analysis; format: ADME, organism-based; outline: as §3
[21] = Plasma concentration in BALB/c mouse at 10 mg/kg, po administered via gavage every 24 hrs for 7 days measured 4 hrs post last dose by LC-MS/MS analysis; format: ADME, organism-based; outline: as §1
[22] = Plasma concentration in Sprague-Dawley rat at 10 mg/kg, po administered via gavage every 24 hrs measured at 2 hrs post last dose by LC-MS/MS analysis; format: ADME, organism-based; outline: as §3
[23] = Stability of the compound in pH 7.4 PBS buffer at 37 degC after 1 hr; format: physicochemical; conditions: pH 7.4, 1 h
Outline: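 Compound incubated 1 h in pH 7.4 PBS at 37 °C, then checked for decomposition.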

Heart [24] = assay: Cardioprotective activity in Langendorff perfused C57BL/6 mouse heart assessed as increase in cardiac contractility at 10 uM perfused for 30 mins in presence of high fat relative to control; format: functional; outline: as §2
[25] = Drug uptake in BALB/c mouse myocardium at 10 mg/kg, po administered via gavage every 24 hrs for 7 days measured 8 hrs post last dose by LC-MS/MS analysis; format: ADME, organism-based; conditions: read-out: Drug uptake; outline: as §1
[26] = Drug uptake in Sprague-Dawley rat myocardium at 10 mg/kg, po administered via gavage every 24 hrs measured at 8 hrs post last dose by LC-MS/MS analysis; format: ADME, organism-based; conditions: read-out: Drug uptake; outline: as §3
[27] = Plasma concentration in BALB/c mouse at 10 mg/kg, po administered via gavage every 24 hrs for 7 days measured at 1 hr post last dose by LC-MS/MS analysis; format: ADME, organism-based; outline: as §1
[28] = Ratio of drug level in myocardium to plasma in BALB/c mouse at 10 mg/kg, po administered via gavage every 24 hrs for 7 days measured 4 hrs post last dose by LC-MS/MS analysis; format: ADME, organism-based; conditions: myocardium and plasma; outline: as §1
Heart [29] = assay: Cardioprotective activity in Langendorff perfused C57BL/6 mouse heart assessed as increase in cardiac relaxation at 2 uM perfused for 30 mins in presence of high fat relative to control; format: functional; outline: as §2
Heart [30] = assay: Cardioprotective activity in Langendorff perfused C57BL/6 mouse heart assessed as increase in cardiac contractility at 2 uM perfused for 30 mins in presence of high fat relative to control; format: functional; outline: as §2

pIC50 [1]	half-life at 3 µM [2]	half-life at 3 µM [3]	AUC at 24 h [4]	concentration at 4 h [5]	concentration at 1 h [6]	Kp at 8 h [7]	Kp at 1 h [9]	AUC at 24 h [10]	concentration at 1 h [11]	Kp at 1 h [12]	Kp at 8 h [13]	concentration at 4 h [14]	concentration at 8 h [17]	Kp [18]	concentration at 8 h [19]	half-life at 5 µM (CYP2D6)	concentration at 1 h [20]	concentration at 4 h [21]	concentration at 2 h [22]	SMILES	also measured
4.85	1.08 h	0.183 h																		C1CCC(C(C[C@@H]2CCCCN2)C2CCCCC2)CC1	
4.35	> 8.33 h	1.2 h	32400 ng·h/mL	1880 ng/mL	3730 ng/mL	9.5	15.3	3760 ng·h/mL	5910 ng/mL	10.7	7.2	297 ng/mL	179 ng/mL	8.6	192 ng/mL	1.73 h	386 ng/mL	172 ng/mL	375 ng/mL	FC1(F)CCC(C(CC2CCCCN2)C2CCCCC2)CC1 (centres undefined)	fold change (FC) (Heart [8]): 2.7; Activity (Heart [15]): Active; Activity (Heart [16]): Dose-dependent effect; Stability [23]: Stable; fold change (FC) (Heart [24]): 1.8; concentration at 8 h [25]: 1830 ng/mL; concentration at 8 h [26]: 1290 ng/mL; concentration at 1 h [27]: 346 ng/mL; Kp at 4 h [28]: 10.9
5.92																				CC(C)(COP(=O)(O)OP(=O)(O)OC[C@H]1O[C@@H](n2cnc3c(N)ncnc32)[C@H](O)[C@@H]1OP(=O)(O)O)[C@@H](O)C(=O)NCCC(=O)NCCSC(=O)CC(=O)O [MALONYL-COENZYME A]	
3.67	> 2.5 h	0.583 h																		FC1(F)CCCC(C(CC2CCCCN2)C2CCCCC2)C1 (centres undefined)	Stability [23]: Stable
3.32																				OC1CCC(C(CC2CCCCN2)C2CCCCC2)CC1 (centres undefined)	
4.96	1.67 h	0.35 h	2110 ng·h/mL	126 ng/mL	664 ng/mL	4.8	19	876 ng·h/mL	1900 ng/mL	5.7	11.5	97.4 ng/mL	31.4 ng/mL	2.4	6 ng/mL	0.233 h	99.9 ng/mL	28.3 ng/mL	113 ng/mL	C1CCC(C(CC2CCCCN2)C2CCCCC2)CC1 (racemic) [PERHEXILINE]	fold change (FC) (Heart [29]): 3.2; concentration at 8 h [25]: 29.2 ng/mL; concentration at 8 h [26]: 361 ng/mL; concentration at 1 h [27]: 116 ng/mL; Kp at 4 h [28]: 4.9; fold change (FC) (Heart [30]): 2.1

From ChEMBL document CHEMBL4043075, “Development of Fluorinated Analogues of Perhexiline with Improved Pharmacokinetic Properties and Retained Efficacy” (J Med Chem, 2017)
